Experimental data: ChEMBL document CHEMBL3393048, “Discovery of potent cytotoxic ortho-aryl chalcones as new scaffold targeting tubulin and mitosis with affinity-based fluorescence” (J Med Chem, 2014)
Calls of active or inactive are those of the source. The calls are words filed in the database; no cut-off is given here.

What was measured:
[1] = Antiproliferative activity against human HCT8 cells after 48 hrs by SRB method; type: functional, cell-based; settings: HCT-8, 48 h
In short: (§1)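 SRB assay. Cells in DMEM high glucose with 10% FBS were seeded at 5000/well and grown 24 h; a day-0 plate was fixed at that point. Compounds were added in triplicate for 48 h. IC50 came from nonlinear regression of dose–response curves from at least two independent experiments.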

Tubulin (Homo sapiens) [2] = biological target: T1, Tubulin (Homo sapiens) (UniProt P68371+Q9H4B7+P0DPH7+P68366+Q13509+Q71U36+P04350+Q3ZCM7+P07437+P68363+Q9BQE3+Q6PEY2+Q13885+Q9BVA1+Q9BUF5); assay: Binding affinity to tubulin (unknown origin) after 30 mins by fluorescence assay; type: protein-complex assay
In short: (§2)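 Intrinsic fluorescence on tubulin binding. Compounds were mixed with tubulin (4 μM or 8 μM) in general tubulin buffer and incubated 30 min. Readings were excitation 430/emission 510 nm or excitation 365/emission 465 nm, with kinetic reads from mixing. ΔF = stable emission minus tubulin-only fluorescence. Optimal wavelengths were set by wavelength scanning.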

A549 [3] = assay: Induction of apoptosis in human A549 cells assessed as early apoptotic cells at 0.25 uM after 48 hrs by Annexin V-FITC/propidium iodide staining-based flow cytometry (reference value: 0.47%); type: functional
Tubulin (Homo sapiens) [4] = biological target: T1, Tubulin (Homo sapiens); assay: Binding affinity to tubulin (unknown origin) at 4 uM by fluorescence assay; type: protein-complex assay; settings: TDE = time-dependent effect; in short: as §2
A549 [5] = assay: Induction of apoptosis in human A549 cells assessed as total apoptotic cells at 0.5 uM after 48 hrs by Annexin V-FITC/propidium iodide staining-based flow cytometry; type: functional
SW480 = assay: Antiproliferative activity against human SW480 cells after 48 hrs by SRB method; type: functional, cell-based; settings: SW480, 48 h; in short: as §1
A2780 [6] = assay: Antiproliferative activity against taxol-resistant human A2780 cells after 48 hrs by SRB method; type: functional, cell-based; settings: A2780, 48 h; in short: as §1
A549 [7] = assay: Induction of apoptosis in human A549 cells assessed as necrotic cells at 0.5 uM after 48 hrs by Annexin V-FITC/propidium iodide staining-based flow cytometry (reference value: 0.06%); type: functional
A549 [8] = assay: Antiproliferative activity against human A549 cells after 48 hrs by SRB method; type: functional, cell-based; settings: A549, 48 h
In short: as §1, with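 “h. Cells were fixed with TCA at 4 °C for 1 h, stained with 0.4% SRB, and the dye was solubilized in 10 mM Tris pH 10.4. OD was read at 515 nm with day-0 OD subtracted.” for “h.”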

A549 [9] = assay: Drug resistance index, ratio of IC50 for cis-platinum-resistant human A549 cells to IC50 for human A549 cells; type: functional
In short: (§3)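 Drug resistance index = IC50 in the resistant line / IC50 in its parental line. […] Pairs: A549/CDDP vs A549, MCF-7/DOX vs MCF-7, A2780/TAX vs A2780, HCT-8/VCT vs HCT-8.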

A549 [10] = assay: Induction of apoptosis in human A549 cells assessed as total apoptotic cells at 0.75 uM after 48 hrs by Annexin V-FITC/propidium iodide staining-based flow cytometry; type: functional
A549 [11] = assay: Induction of apoptosis in human A549 cells assessed as viable cells at 0.25 uM after 48 hrs by Annexin V-FITC/propidium iodide staining-based flow cytometry (reference value: 99.37%); type: functional; settings: A549, 48 h, read-out: Activity
A549 [12] = assay: Cell cycle arrest in human A549 cells assessed as accumulation at G2/M phase at 62.5 nM after 24 hrs by Hoechst 33342 staining-based ArrayScanVTI analysis; type: functional
In short: (§4)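 A549 cells were seeded at 5000/well, cultured overnight, then treated 24 h over a 7.81–250 concentration series. Cells were fixed in prewarmed paraformaldehyde 10 min, permeabilized with Triton X-100, and nuclei stained with Hoechst 33342. Imaging was by ArrayScan VTI high-content analysis. Phase percentage = cells within a gated fluorescence intensity / total cells counted.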

A2780 [13] = assay: Antiproliferative activity against human A2780 cells after 48 hrs by SRB method; type: functional, cell-based; settings: A2780, 48 h; in short: as §1
A549 [14] = assay: Antiproliferative activity against cis-platinum-resistant human A549 cells after 48 hrs by SRB method; type: functional, cell-based; settings: A549, 48 h
In short: as §1, with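 “h. Cells were fixed with TCA at 4 °C for 1 h, stained with 0.4% SRB, and the dye was solubilized in 10 mM Tris pH 10.4. OD was read at 515 nm with day-0 OD subtracted.” for “h.”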

A549 [15] = assay: Induction of apoptosis in human A549 cells assessed as early apoptotic cells at 0.5 uM after 48 hrs by Annexin V-FITC/propidium iodide staining-based flow cytometry (reference value: 0.47%); type: functional
A549 [16] = assay: Cell cycle arrest in human A549 cells assessed as accumulation at G2/M phase at 7.81 to 250 nM after 24 hrs by Hoechst 33342 staining-based ArrayScanVTI analysis; type: functional; in short: as §4
[17] = Antiproliferative activity against vincristine-resistant human HCT8 cells after 48 hrs by SRB method; type: functional, cell-based; settings: HCT-8, 48 h
In short: as §1, with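 “h. Cells were fixed with TCA at 4 °C for 1 h, stained with 0.4% SRB, and the dye was solubilized in 10 mM Tris pH 10.4. OD was read at 515 nm with day-0 OD subtracted.” for “h.”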

[18] = Antiproliferative activity against human CNE2 cells after 48 hrs by SRB method; type: functional, cell-based; settings: CNE-2, 48 h; in short: as §1
A549 [19] = assay: Induction of apoptosis in human A549 cells assessed as viable cells at 0.75 uM after 48 hrs by Annexin V-FITC/propidium iodide staining-based flow cytometry (reference value: 99.37%); type: functional; settings: A549, 48 h, read-out: Activity
A549 [20] = assay: Induction of apoptosis in human A549 cells assessed as viable cells at 1 uM after 48 hrs by Annexin V-FITC/propidium iodide staining-based flow cytometry (reference value: 99.37%); type: functional; settings: A549, 48 h, read-out: Activity
MCF7 = assay: Drug resistance index, ratio of IC50 for doxorubicin-resistant human MCF7 cells to IC50 for human MCF7 cells; type: functional; in short: as §3
A549 [21] = assay: Induction of apoptosis in human A549 cells assessed as late apoptotic cells at 1 uM after 48 hrs by Annexin V-FITC/propidium iodide staining-based flow cytometry (reference value: 0.10%); type: functional
A549 [22] = assay: Induction of apoptosis in human A549 cells assessed as total apoptotic cells at 1 uM after 48 hrs by Annexin V-FITC/propidium iodide staining-based flow cytometry; type: functional
Tubulin = assay: Inhibition of tubulin polymerization (unknown origin) by DAPI staining-based fluorescence microscopy; type: protein-complex assay, Homo sapiens
In short: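 Purified tubulin (99% pure; 20 μM as supplied) mixed with compound in general tubulin buffer (80 mM PIPES pH 6.9, 2.0 mM MgCl₂, 0.5 mM EGTA) with 1 mM GTP, 20% glycerol and DAPI reporter. Polymerization tracked kinetically at 37 °C as fluorescence rise (ex 360, em 450 nm). Duplicate wells per concentration. IC50 from at least two independent experiments.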

A549 [23] = assay: Induction of apoptosis in human A549 cells assessed as early apoptotic cells at 1 uM after 48 hrs by Annexin V-FITC/propidium iodide staining-based flow cytometry (reference value: 0.47%); type: functional
A549 [24] = assay: Induction of apoptosis in human A549 cells assessed as late apoptotic cells at 0.5 uM after 48 hrs by Annexin V-FITC/propidium iodide staining-based flow cytometry (reference value: 0.10%); type: functional
[25] = Drug resistance index, ratio of IC50 for vincristine-resistant human HCT8 cells to IC50 for human HCT8 cells; type: functional, HCT-8; in short: as §3
A549 [26] = assay: Induction of apoptosis in human A549 cells assessed as apoptotic cells after 48 hrs by Annexin V-FITC/propidium iodide staining-based flow cytometry; type: functional, cell-based

Activity (Tubulin (Homo sapiens) [2]): Dose-dependent effect
Activity (Tubulin (Homo sapiens) [4]): tde
IC50 (SW480): 41 nM
IC50 (A2780 [6]): 49 nM
IC50 (A549 [8]): 73 nM
IC50 (A2780 [13]): 94 nM
IC50 (A549 [14]): 110 nM
IC50 (Tubulin): 3600 nM
SMILES: CN(C)c1ccc(/C=C/C(=O)c2ccccc2-c2ccc(F)cc2)cc1
IC50 [1]: 130 nM
Activity (A549 [3]): 34.67%
Activity (A549 [5]): 75.71%
Activity (A549 [7]): 11.95%
Ratio IC50 (A549 [9]): 1.6
Activity (A549 [10]): 82.06%
viability at 0.25 µM (A549 [11]): 25.9%
Activity (A549 [12]): Active
Activity (A549 [15]): 33.86%
Activity (A549 [16]): Active
IC50 [17]: 96 nM
IC50 [18]: 30 nM
viability at 0.75 µM (A549 [19]): 8.57%
viability at 1 µM (A549 [20]): 8.21%
Ratio IC50 (MCF7): 0.68
Activity (A549 [21]): 42.86%
Activity (A549 [22]): 83.88%
Activity (A549 [23]): 41.02%
Activity (A549 [24]): 41.85%
Ratio IC50 [25]: 0.72
Activity (A549 [26]): Dose-dependent effect
